The EternaBench riboswitch data

Test system: MS2 coat protein
Experiment: apparent Kd, MS2 coat protein; higher = weaker binding; RNA-MaP array; FMN 200 µM where present
Procedure, shortened: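 Each design was made on Illumina sequencing-chip clusters by stalled E. coli RNA polymerase and titrated with SNAP-549-labelled MS2 coat protein from 0.7 or 1.5 nM, doubling to 3 µM, in the absence and then the presence of constant ligand. The buffer was 100 mM Tris-HCl pH 7.5, 80 mM KCl, 4 mM MgCl2, BSA, DTT, yeast tRNA and Tween-20. The apparent Kd is the median of filtered per-cluster fits of binding curves, with green signal normalised to red-channel RNA signal and control-cluster median Fmax.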

[1] = designed as: OFF switch for flavin mononucleotide, no ligand
[2] = ligand present: flavin mononucleotide, designed as: OFF switch for flavin mononucleotide
[3] = designed as: ON switch for flavin mononucleotide, no ligand
[4] = ligand present: flavin mononucleotide, designed as: ON switch for flavin mononucleotide

Sequence	apparent Kd [1] [nM]	apparent Kd [2] [nM]	apparent Kd [3] [nM]	apparent Kd [4] [nM]
GGCGAAGUAGGAUAUACAUGAGGAUCACCCAUGUAACCUGAUGGCGUAGGUCUUCUAUGUAGAAGGGCUACGCC	15.9	16.9		
GAGAAGAGGGAAGGAUAUACAUGAGGAUCACCCAUGUAGAUAGGUUUAAUAGGUUGUUGUUGUUUGUAGAAGGUCCGGUUUGUU	18	16.8		
AAAAAGUCAGGAUAUCGGAAAAAAAAAAAAAAAAGGAGAAACGAGAAGGGACAUGAGGAUCACCCAUGUAAAAA	51	46.7		
AGUCAUACAGGAUAUACAUGAGGAUCACCCAUGUUUAUCCUAAAAUAAAGAUCCUCAUGUAGAAGGGUAUGACA	12.8	12.6		
GGUCCUUCUGUUAGGAUAUGCUUUGGGCUUCCGCAGUAGAAGGAACAUGAGGAUCACCCAUGUCCGAUGCCGUA	65.3	84.4		
UAAGUAAGUGCAGGAUAUUUAAGAAGAACAUGAGGAUCACCCAUGUGAGGAUCACCCAUGUAAAAGGAGAAGGGCAGAGUAUGA	960	1220		
UCCUGGCGAGGAUAUACAAUGUUUUUCGCGUGUUGUUGCGAACAUGAGGAUCACCCAUGUAGAAGGUGCUACUG	278	225		
AGGGAACAUGAGGAUCACCCAUGUGAGGAUAUACAAAAGAAAAGAAAAGAAAGAAGAAGUAGAAGGUACAAGAA	28.2	35.5		
GGUACUCAAAGAGUACUUGGUCGAACAUGAGGAUCACCCAUGUAGGAUAUGCAAAGCAAGAAGUAGCAGAAGGACAUGUGCAGC	13.5	36.1		
AAGAAGUCAGGAUAUGCUGCUCGUCACUUGCGUGAUGAGUAGCAGAAGGGACAUGAGGAUCACCCAUGUGGAGA	114	241		
GUCAGCAAAUAAGGAUAUACAACACUGCUUCGGCAGUGUAUUAAGAUCACAUGAGGAUCACCCAUGUAGAAGGUAUAAGCUGAU	6.98	24.5		
GGUACCAACACAGGAUAUGCUAUCCUUUGGGUAGCAGAAGGGUGAAACAUGAGGAUCACCCAUGUGGUGCCACCCGGUGACGGG			1180	89.2
AUUAAACAUGAGGAUCACCCAUGUCAACAAAGUCGAGGAUAUGGGCAAUUAAAAUAAGAACCAGAAGGCGAAUAAU			340	35.4
UUCCUCGUUGUGAGGAUAUCGUCCGUGUUUUGUUACGAGAAGGCACAUGAGGAUCACCCAUGUUUUUUGUUUUU	39.2	77.7		
UGAAAUCAUGUAGGAUAUGCAUGGCGAAGCUACGCAGAAGGACAUGAGGAUCACCCAUGUUAUAGCUACCCAGUUCGGUGGCAA	141	118		
UAUGUAUUCGUAGGAUAUCCGUUGAGACCGUGUGGAGAAGGACGAACAUGAGGAUCACCCAUGUAUCAUGGUGUAGACAAUUUU	115	353		
ACUACUUAGUGAGGAUAUACAUAAUUUAUAACUGUAGAAGGCACAAACCUCAAUACAUGAGGAUCACCCAUGUUAUAUAUCUAA	62.6	64.3		
UUGGUAUUUGUAGGAUAUCUGUCGCCACCGUGUGGAGAAGGACGAACAUGAGGAUCACCCAUGUAUCAUGGUGUGGGCUUUGUU	757	710		
UUAAAACGUGUGAGGAUAUCGAGAGUAGCUGAUCUCGAGAAGGCACAUGAGGAUCACCCAUGUGGCCUGCACCG	14.6	14.7		
GGAUGAUUAAUAGGAUAUUAUUUGUAAUUUGGUUAAGAAGGAUUAAUGAUUUAAACGACCUGUUACAUGAGGAUCACCCAUGUU			95.5	74.1
GUCUCAGCUGAGGAUAUAUUCUCCCUUGAGGGAAUAGAAGGCAGUACAUGAGGAUCACCCAUGUGGUUCGUUUG	122	327		
AAAGAACUAGGAUAUACAUGAGGAUCACCCAUGUGCAGCUUAACGGCUCACACCUUAUGUAGAAGGAGUGACCG	16	19.3		
CCGGCUGCUGUGAGGAUAUGCCUGUGGGUGCGUGGGUAGAAGGCACAUGAGGAUCACCCAUGUCCUGCGGGCCC	123	81.8		
AAAGUUGGUAGGCCCUCGGCACAUGAGGAUCACCCAUGUAAGGAGGAUAUGCCCGGUACCCGCUGGCAGAAGGCCUUAUAAGAA	12.2	110		
AACAUGAGGAUCACCCAUGUACGCUGUAAUUACUCGCGUUGGCAGGAUAUGGGUUGGCUUCCGUCCCAGAAGGGUCAAGAUAAA			253	105
UUAUGUCGCGUAGGAUAUCACUAGUGUUGUAAUUUAAUUGUAAUUACGAUGUGAGAAGGACGUACACAUGAGGAUCACCCAUGU	20.3	16.2		
CGAAACUACGAGAAGGACAUGUGGUCCUUCAGUUACAUGAGGAUCACCCAUGUAGGAUAUCGUAGUUUCAGGAUCGUGAGAUCU	38.7	9.81		
AAAAAACAUGAGGAUCACCCAUGUGAGGAUAUGAUGCGAAUAAAGAAAGAAGAAAGCAUCAGAAGGCACACCUA	50.1	83.9		

Sequence	apparent Kd [1] [nM]	apparent Kd [2] [nM]	apparent Kd [3] [nM]	apparent Kd [4] [nM]
AAUUUACAGGGAGGAUAUACAUGAGGAUCACCCAUGUAAUCAUAUGAUAUUUUUUUUGUAUGAGUGUAGAAGGCCCAAAUAAAA	9.32	11.1		
AGAGGUCGCACAGGAUAUCAUACAUGAGGAUCACCCAUGUCAGAAAACAAAUGAGAAGGGUGCGCGUUAAUCGCUUGUGAAGAA			16.7	4.8
GUCUCCGCUCGAGGAUAUAGCUGCAUGUAGUGUCCUGAGGCACAUGAGGAUCACCCAUGUGUAGGCUAGAAGGCGACGGACACU		29.2		
AUCGGUCCGUAGAAGGGUGACAUGAGGAUCACCCAUGUGCCGUGUGCAUUUAUGCAUCCACGGCCACAGGAUAUACGGAGUUGA			34.9	25.4
GGUCCGUAACAGAAGGCCGUAACUGGUGGUGGCGGAGGAUAUGUGGGCGGCCCUUGACAACAUGAGGAUCACCCAUGUAUGUAA			328	30.6
AAACAGUACGAGAAGGGCUACAUGAGGAUCACCCAUGUAGACGGUCGUGUGGCAGGAUAUCGAACACACCGAAAACGGUGCGUU	5.32	7.09		
UGUGUCCGUAGAGGAUAUCCGGGCGUUCGGCUAGGAGAAGGCUGCGACACAUGAGGAUCACCCAUGUAGGUUGUGUCUCUCUAC	51.6	275		
GACUCGAAUGUAGGAUAUGCUGAGGAUAACUCAGCAGAAGGACAUGAGGAUCACCCAUGUAAAUGAGUGAAUAAUAAACGAGUC	1400	129		
CCGCGCGCGCGAGGAUAUCUAUAUCCAACAUGAGGAUCACCCAUGUUGAGGAUCACCCAUGUAAAGGAGAAGGCGCGCGCGCGG			44.8	15.8
UCGAUGCUAGGAUAUACUAAUAAAACUACUGUAGUGUCUUCACAUGAGGAUCACCCAUGUAGAAGGAGCAUCUA	28.3	21.8		
AUACUAAAUGAAGGAUAUCUAAGCAUAAACCUGAGAGAAGGUCAUUUUUACAUGAGGAUCACCCAUGUUGUGGUUAAUGGGUUA	216	317		
UUGGAGUUCGUAGGAUAUGUAGGAUAUUCCUACAUGAGGAUCACCCAUGUAUGCAUGGAAGAAGGACAGAAGGACGAGCUCCAU			184	13
GGGUACAUCGGAGGAUAUCAUGUGUAAACAUGAGGAUCACCCAUGUCGUACGAGAGUACGGAGAUUGAGAAGGCCGAUGUACCG			86.7	16.6
AAAAGGCAUCGUGACAUGAGGAUCACCCAUGUGAUUUGCUCACAGGAUAUCAUGCUCACGGAGCCUGAGAAGGGUGAAAGCUAA			28.7	54.7
GGUCGUCCCAUUAACAUGAGGAUCACCCAUGUCAAAAGACAUGAGGAUAUGCUACCUAAUUGGUAGCAGAAGGCAUGGACGACC			1170	84.7
UAUAUGUCAGGAUAUCGAUUGGAAUGGAAUUCAGUUCUGGUUGAGAAGGGACAUGAGGAUCACCCAUGUUUUUC	37.3	171		
CGCAACAUACAGAAGGAGUUAUUGAGAGGUUUACUAGGAUAUGUUCACAUGAGGAUCACCCAUGUCGUUUGGUUUUUUGUUGCG	18.4	11.2		
ACAAAUGGAGGAUAUACAUGAGGAUCACCCAUGUAUAUCCUACAUAUGUGAUAAUCAUGUAGAAGGCCAUUUGA	12.3	11		
CGACACCGGGAGAAGGCCAGACGCCGGCGCCCAAUACAACUGAGCUUAUGGAGGAUAUCCCGACAUGAGGAUCACCCAUGUAUC			35.5	10.8
UAUAUGUAUGUAGGAUAUGGUAUAUAAAAUAUACCAGAAGGACAUGAGGAUCACCCAUGUAUGAAAUUCCAUAAUAACCGUGUA	11.3	11		
AAUUAACUCACAGGAUAUAGCAGAGGUCGAGUGAACUUACACGCGACGAGGCUAGAAGGGUGACCACAUGAGGAUCACCCAUGU			872	103
CGCGAAAACAUAGGAUAUUGUUACAUGAGGAUCACCCAUGUCAACCAUUUAUCUCAAAUUGUUGACAAGAAGGAUGAGGUCGCG			113	28.4
UUGGACAGCUAGAACUGUUAAGUACAUGAGGAUCACCCAUGUCAGGAUAUCCUUCCGCAAUGCGAGGAGAAGGGACAGGGUCCC	53.7	124		
AAAAAGUGAUGGUAGGAUAUUGGAAAAGCCACAUGAGGAUCACCCAUGUCAAAAAACCUAAAAAACAAGAAGGGCUGUUAUAAAAA			18.5	14.8
AAGUCGCUAGGAGGAUAUACAUGAUCUCACACAUGUACCGCUCACGCCACAUGAGGAUCACCCAUGUAGAAGGCCUAGAGAGGU	23.4	62.4		
GGGUACAUCGGAGGAUAUCAUGUAAAUACAUGAGGAUCACCCAUGUCGAUGGAGACGUCGGAGAUUGAGAAGGCCGAUGUACCG			91	7.8
UGGUACUAGGGAGGAUAUGGGAAGAUACAUGAGGAUCACCCAUGUUUAAGAAUGCCGAGAGGUAACUAGAAGGCCCUAGUACCU			455	15.1
